Measurements taken from ChEMBL document CHEMBL2057082, “Discovery of N-(4-methoxy-7-methylbenzo[d]thiazol-2-yl)isonicatinamide, ML293, as a novel, selective and brain penetrant positive allosteric modulator of the muscarinic 4 (M4) receptor” (Bioorg Med Chem Lett, 2012).
The source made the active and inactive calls. The calls are words filed in the database; no cut-off is given here.

Assays:
[1] = molecular target: T1, Muscarinic acetylcholine receptor M4 (Homo sapiens) (UniProt P08173); experiment: (§1) Positive allosteric modulation of human M4 receptor expressed in CHO-K1 cells coexpressing Gqi5 assessed as potentiation of acetylcholine-mediated calcium mobilization incubated for 144 secs prior to acetylcholine addition by Fluo-4-AM staining; format: functional, cell-based
T1 sequence (whole entry): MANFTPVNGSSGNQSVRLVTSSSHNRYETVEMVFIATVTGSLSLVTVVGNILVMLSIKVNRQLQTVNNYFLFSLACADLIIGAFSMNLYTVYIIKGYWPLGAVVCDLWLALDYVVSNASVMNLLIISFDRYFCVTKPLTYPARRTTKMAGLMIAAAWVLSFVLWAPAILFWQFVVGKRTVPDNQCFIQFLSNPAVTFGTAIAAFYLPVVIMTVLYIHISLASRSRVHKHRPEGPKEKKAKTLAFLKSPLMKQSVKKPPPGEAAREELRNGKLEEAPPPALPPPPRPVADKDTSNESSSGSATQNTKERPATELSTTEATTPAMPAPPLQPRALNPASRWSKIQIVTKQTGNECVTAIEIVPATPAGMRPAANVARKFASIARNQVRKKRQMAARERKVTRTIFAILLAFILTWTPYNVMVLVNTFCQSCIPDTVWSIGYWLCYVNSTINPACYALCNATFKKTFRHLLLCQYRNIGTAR
Method in brief: (§2)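 hM4 stably cotransfected with chimeric Gqi5 in CHO-K1 cells. Cells plated overnight at 37 °C, loaded with Fluo-4 AM for 45 min at 37 °C in HBSS/20 mM HEPES/2.5 mM probenecid. Compound pretreated 144 s (0.3% DMSO final), then EC20 ACh, then EC80 ACh 86 s later; kinetic fluorescence at 37 °C.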

[2] = molecular target: T1, Muscarinic acetylcholine receptor M4 (Homo sapiens); experiment: Positive allosteric modulation of human M4 receptor expressed in CHO-K1 cells coexpressing Gqi5 assessed as potentiation of acetylcholine-mediated calcium mobilization incubated for 144 secs prior to acetylcholine addition by Fluo-4-AM staining relative to acetylcholine; format: functional, cell-based
Method in brief: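 hM4-Gqi5 CHO-K1 cells, plated overnight, loaded with Fluo-4 AM (45 min, 37 °C). Compound (0.3% DMSO final) preincubated 144 s, then ACh EC20 added, and EC80 added 86 s later; 1 mM ACh wells for normalization. Calcium read at 37 °C, normalized to baseline and then to maximal ACh response. EC50 from four-parameter logistic fit; three independent determinations in triplicate.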

[3] = molecular target: T2, Muscarinic acetylcholine receptor M4 (Homo sapiens, UniProt P08173); experiment: as §1; format: functional, cell-based; method in brief: as §2
T2 sequence (P08173 whole entry): T1 sequence (whole entry)

[4] = Plasma clearance in rat; format: ADME, organism-based

| Compound | pEC50 [1] | %max [2] [%] | EC50 [3] [µM] | also measured |
| --- | --- | --- | --- | --- |
| COc1ccc(C)c2sc(NC(=O)c3cccnc3)nc12 | – | 37.6 | 2.34 | – |
| COc1ccc(C)c2sc(NC(=O)Nc3ccncc3)nc12 | inactive | – | – | – |
| COc1ccc(C)c2sc(NC(=O)NCc3ccncc3)nc12 | inactive | – | – | – |
| Cc1nc2sc(C(=O)NCc3ccncc3)c(N)c2c(C)c1Cl | – | – | – | clearance [4]: > 100 mL/min/kg |
| O=C(Nc1nc2cccnc2s1)C1CCCC1 | inactive | – | – | – |
| COc1ccc(CNC(=O)c2sc3nc(C)cc(C)c3c2N)cc1 | – | – | – | clearance [4]: > 100 mL/min/kg |
| COc1ccc(C)c2sc(C(=O)NCc3ccncc3)nc12 | inactive | – | – | – |
| COc1ccc(C)c2sc(C(=O)NC3CCCCC3)nc12 | inactive | – | – | – |
| COc1ccc2nc(NC(=O)c3ccncc3)sc2n1 | inactive | – | – | – |
| COc1ccc(C)c2sc(NC(=O)c3ccccn3)nc12 | inactive | – | – | – |
| COc1ccc(C)c2sc(NC(=O)C3CCC3)nc12 | – | 52.2 | > 10 | – |
| COc1cccc2sc(NC(=O)c3ccncc3)nc12 | – | 36.5 | 2.82 | – |
| COc1ccc(C)c2sc(NC(=O)C3=COCCO3)nc12 | – | 55.7 | 1.82 | – |
| O=C(Nc1nc2cccnc2s1)c1cccnn1 | inactive | – | – | – |
| COc1ccc(C)c2sc(NS(=O)(=O)c3ccc(C(F)(F)F)cc3)nc12 | inactive | – | – | – |
| O=C(Nc1nc2ccccc2s1)C1CCCCO1 (configuration not stated) | inactive | – | – | – |
| COc1ccc(C)c2sc(NC(=O)C3CCCOC3)nc12 (configuration not stated) | – | 44 | > 10 | – |
| COc1ccc(C)c2sc(NC(=O)C3CCCC3)nc12 | – | 45 | > 10 | – |
| COc1ccc(C)c2sc(NC(=O)C3CC3C)nc12 (configuration not stated) | – | 66.5 | > 10 | – |
| COc1ccc(C)c2sc(NC(=O)c3cc(F)cc(F)c3)nc12 | inactive | – | – | – |
| COc1ccc(C)c2sc(NC(=O)NC3CCCC3)nc12 | – | 36.5 | 7.08 | – |
| Cc1cc(OCc2ccncc2)nc2sc(C(=O)NCc3cccc(F)c3F)c(N)c12 | – | – | – | clearance [4]: > 100 mL/min/kg |
| COc1ccc(C)c2sc(NC(=O)c3ccco3)nc12 | – | 51.8 | 1.35 | – |

Second part, led by results:

| pEC50 [1] | %max [2] [%] | EC50 [3] [µM] | Compound | also measured |
| --- | --- | --- | --- | --- |
| inactive | – | – | COc1ccc(C)c2sc(NC(=O)CCc3ccccc3)nc12 | – |
| inactive | – | – | COc1ccc(C)c2sc(NC(=O)N3CCCCC3)nc12 | – |
| inactive | – | – | O=C(Nc1nc2cccnc2s1)C1CCC1 | – |
| inactive | – | – | COc1ccc(C)c2sc(NC(=O)c3ccc(C)cc3)nc12 | – |
| inactive | – | – | COc1ccc(C)c2sc(NS(=O)(=O)c3cccc(Cl)c3)nc12 | – |
| inactive | – | – | COc1ccc(C)c2sc(NC(=O)C3=C(C)OCCO3)nc12 | – |
| inactive | – | – | COc1ccc(C)c2sc(NC(=O)NC3CCC3)nc12 | – |
| inactive | – | – | COc1ccc(C)c2sc(NC(=O)c3ccc(F)c(F)c3)nc12 | – |
| inactive | – | – | CCCCC1CC1C(=O)Nc1nc2c(OC)ccc(C)c2s1 (configuration not stated) | – |
| inactive | – | – | COc1ccc(C)c2sc(NC(C)=O)nc12 | – |
| inactive | – | – | COc1ccc(C)c2sc(NC(=O)CC(C)(C)C)nc12 | – |
| inactive | – | – | O=C(Nc1nc2cccnc2s1)c1cnccn1 | – |
| inactive | – | – | COc1ccc(C)c2sc(NC(=O)c3ccc(F)cc3F)nc12 | – |
| inactive | – | – | COc1ccc(C)c2sc(NS(=O)(=O)c3cc(C)ccn3)nc12 | – |
| inactive | – | – | COc1ccc(C)c2sc(C(=O)Nc3ccc(C)nc3)nc12 | – |
| inactive | – | – | COc1ccc(C)c2sc(NC(=O)c3ccc(F)cc3)nc12 | – |

| pEC50 [1] | %max [2] [%] | EC50 [3] [µM] | Compound | also measured |
| --- | --- | --- | --- | --- |
| – | 61.5 | > 10 | COc1ccc(C)c2sc(NC(=O)C3CC3)nc12 | – |
| – | 64.1 | > 10 | COc1ccc(C)c2sc(NC(=O)C3CCCCO3)nc12 (configuration not stated) | – |
| – | 39.3 | > 10 | COc1ccc(C)c2sc(NC(=O)NC3CC3)nc12 | – |
| inactive | – | – | COc1ccc(C)c2sc(NS(=O)(=O)c3cccc(C)c3)nc12 | – |
| inactive | – | – | COc1ccc(C)c2sc(NS(=O)(=O)c3ccc(F)cc3F)nc12 | – |
| inactive | – | – | COc1ccc(C)c2sc(NC(=O)CC3CC3)nc12 | – |
| – | 35.6 | 7.76 | COc1ccc(C)c2sc(C(=O)NC3CC3)nc12 | – |
| inactive | – | – | COc1ccc(C)c2sc(NC(=O)c3c(F)cccc3F)nc12 | – |
| – | 43.2 | > 10 | COCC(=O)Nc1nc2c(OC)ccc(C)c2s1 | – |
| inactive | – | – | COc1ccc(C)c2sc(NS(=O)(=O)c3cnn(C)c3)nc12 | – |
| – | 43.5 | > 10 | COc1ccc(C)c2sc(NC(=O)N3CCCC3)nc12 | – |
| – | 38.2 | 1.12 | COc1ccc(C)c2sc(NC(=O)c3cnccn3)nc12 | – |
| – | 43.7 | > 10 | COc1ccc(C)c2sc(NC(=O)C3CCCCC3)nc12 | – |
| inactive | – | – | COc1ccc(C)c2sc(NS(=O)(=O)c3ccc4occc4c3)nc12 | – |
| – | 52.5 | > 10 | CCCC(=O)Nc1nc2c(OC)ccc(C)c2s1 | – |
